An excerpt weighted towards active compounds, which were near 2.1% of everything screened.
Autophagy mod – autophagy modulators in MEF cells, primary screen, imaging, high-content, MEF GFP-LC3; actives 0.98% (n = 190,000); calls only at 10 µM (by protocol); MEF GFP-LC3 puncta imaging; test concentration mostly 10 µM; AID 463193, 2010;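 active = percentage of spot-positive cells more than 3 SD above its plate mean, without a fluorescence outlier flag or 80% toxicity; inconclusive = no clear call, values can overlap the other calls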
Dynein transport – inhibitors of GR-EGFP nuclear translocation, primary screen, dynein cargo transport inhibitor project, imaging, high-content, 3617.4 mouse cells | test concentration mostly 20 µM; stimulated with dexamethasone, 1 µM; hits give low values | z-score, hits read low | actives 0.47% (n = 220,000);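 active = plate z-score of nuclear minus cytoplasmic receptor signal below a set negative limit, without overly bright fluorescence or cell loss, cut at about -3.5 in these data, passing the limit was not always enough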;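 note: z-score of nuclear minus cytoplasmic ring GR-EGFP intensity difference per well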
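Medium: Induction medium lacking tetracycline, stripped serum | Probe or stimulus: 1.0 µM final dexamethasone stimulus | Schedule: 48 h induction, then 1 h compound, then 30 min agonist, 37 °C | Signal: Automated 10x imaging of fixed Hoechst-stained cells | Evaluation: Per-cell GR-EGFP intensity, nucleus versus surrounding cytoplasmic ring, well-averaged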
Insulin prom inh – inhibitors of insulin promoter-driven GFP, primary screen, imaging, TRM-6 cells (human fetal islet line), eGFP reporter, cell count; actives 0.9% (n = 130,000); inhibition, % at 2 µM; AID 1273, 2008; reporter expression induced with tamoxifen;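 active = inhibition above the mean plus 3 SD, with well images judged a real hit on visual review, cut at about 60% in these data, passing the limit was not always enough; inconclusive = inhibition over the cutoff but images rejected on review; inactive = inhibition not above the cutoff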
Insulin prom up – insulin promoter activators in MIN6 cells, imaging, high-content screening, mouse beta cells; MIN6 insulin promoter-GFP reporter; hits give high values; z-score at 5 µM; actives 0.3% (n = 190,000);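 active = z-score above 3 at 5 µM with at least 500 cells counted in the well; inconclusive = wells under 500 cells, flagged as cytotoxic or low count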
PERK inhibitor – block of dimerizer-induced PERK translation repression, primary screen, PERK inhibitor project, CHO PERK-DD cells, SEAP luminescence, HTS. Eukaryotic translation initiation factor 2-alpha kinase 3 (Homo sapiens), Q9NZJ5. CHO PERK-DD fusion, SEAP luminescence translation reporter. inhibition, % at 5.6 µM. actives 0.17% (n = 220,000);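 active = inhibition above the mean inhibition of all tested compounds plus 3 SD, set separately per screening campaign, cut at about 2.9% in these data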;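 note: PERK kinase domain activated by AP20187 dimerizer at 100 nM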
Target sequence (Q9NZJ5 whole entry, looked up, the tested form may be a part): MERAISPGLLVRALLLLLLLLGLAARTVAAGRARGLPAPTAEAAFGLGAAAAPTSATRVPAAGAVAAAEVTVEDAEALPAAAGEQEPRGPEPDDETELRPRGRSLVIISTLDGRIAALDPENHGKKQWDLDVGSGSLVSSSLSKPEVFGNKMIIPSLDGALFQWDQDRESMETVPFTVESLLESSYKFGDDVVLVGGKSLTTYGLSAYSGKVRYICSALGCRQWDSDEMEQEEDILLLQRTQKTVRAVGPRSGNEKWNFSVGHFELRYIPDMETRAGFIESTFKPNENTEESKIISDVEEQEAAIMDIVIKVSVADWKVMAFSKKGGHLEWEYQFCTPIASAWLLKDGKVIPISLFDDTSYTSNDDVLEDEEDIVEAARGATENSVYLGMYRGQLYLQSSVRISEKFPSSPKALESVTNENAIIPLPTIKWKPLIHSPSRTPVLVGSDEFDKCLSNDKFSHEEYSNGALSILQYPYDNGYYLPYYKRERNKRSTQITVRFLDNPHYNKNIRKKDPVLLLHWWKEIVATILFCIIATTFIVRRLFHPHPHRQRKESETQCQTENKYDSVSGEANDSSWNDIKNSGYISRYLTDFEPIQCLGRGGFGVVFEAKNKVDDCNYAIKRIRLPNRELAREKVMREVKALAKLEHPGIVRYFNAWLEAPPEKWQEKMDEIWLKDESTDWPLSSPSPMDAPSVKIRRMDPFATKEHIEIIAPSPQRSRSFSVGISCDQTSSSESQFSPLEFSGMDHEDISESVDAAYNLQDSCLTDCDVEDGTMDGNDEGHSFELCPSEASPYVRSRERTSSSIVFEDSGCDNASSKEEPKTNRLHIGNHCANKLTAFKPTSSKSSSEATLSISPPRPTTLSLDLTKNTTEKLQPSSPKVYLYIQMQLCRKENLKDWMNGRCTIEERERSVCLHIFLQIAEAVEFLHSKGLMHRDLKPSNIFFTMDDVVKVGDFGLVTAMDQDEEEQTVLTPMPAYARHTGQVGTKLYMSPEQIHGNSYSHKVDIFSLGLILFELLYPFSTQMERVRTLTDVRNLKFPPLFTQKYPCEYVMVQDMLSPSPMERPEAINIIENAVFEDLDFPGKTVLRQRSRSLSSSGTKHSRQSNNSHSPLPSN
Dynein confirm – dynein cargo transport inhibitors, GR-EGFP translocation, confirmation, imaging, high-content imaging, GR-EGFP cells; shares compounds with Dynein transport; calls only at 20 µM; actives 69% (n = 1,000); AID 463116, 2010; 3617.4 GR-EGFP nuclear translocation imaging, dexamethasone-induced;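 active = inhibition of receptor movement into the nucleus at or above a set limit in both runs, with normal cell brightness and cell count; inconclusive = limit reached in only one run, brightness and count normal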;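 note: dexamethasone at 1 µM final in well for 30 min; nuclear minus cytoplasmic GR-EGFP mean intensity difference in channel 2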
Large screens that a line does not name were inactive (follow-up assays come after a bar, where shown).

Cc1cccc(-n2c(-c3ccccc3)nc3ccccc3c2=O)n1	none (no result: Insulin prom inh)
Cc1cccc(N2C(=O)/C(=C/c3ccc(N4CCN(C)CC4)o3)C(=O)NC2=S)c1C	none
Cc1nnc2n1-c1ccc(Cl)cc1C(c1ccccc1)=NC2	none (no result: Autophagy mod, Dynein transport, Insulin prom inh)
CCOc1ccc(N2C(=O)/C(=C\c3cccs3)C(=O)NC2=S)cc1	Dynein transport -4.4 | Dynein confirm active
CC/C(=N\N1CCCCCC1)c1c(O)n(-c2ccccc2C)c(=O)[nH]c1=O	none
CN(C)c1ccc(N=Cc2c(O)n(CCC3=CCCCC3)c(=O)[nH]c2=O)cc1	Autophagy mod active
O=C(c1ccc2c3c(cccc13)CC2)C1CCCN(CC2CC2)C1 (configuration not stated)	none (no result: Insulin prom up)
COc1ccc2nc(/N=C/c3c(O)n(-c4cccc(Cl)c4)c(=O)[nH]c3=O)sc2c1	PERK inhibitor 2.9 (no result: Insulin prom up)
CCOc1ccc(N2C(=O)NC(=O)/C(=C/c3cnc(SC)nc3)C2=O)cc1	none (no result: Insulin prom inh, Insulin prom up)
O=C1NC(=O)N(Cc2ccc(F)cc2)C(=O)/C1=C\C=C\c1ccco1	Dynein transport -5.1 (no result: Autophagy mod, Insulin prom inh) | Dynein confirm active
Cc1ccccc1-n1c(/C=C/c2ccccn2)nc2ccccc2c1=O	none (no result: Autophagy mod, Insulin prom inh)
O=[N+]([O-])c1cccc(CN2CCN(Cc3ccc(Br)cc3)CC2)c1	none (no result: Insulin prom inh)
CC(=O)NC1CC2CCC(C1)N2 (configuration not stated)	Insulin prom inh 79
CN1C2CCC1/C(=C/c1ccccn1)C(=O)/C2=C\c1ccccn1	Dynein transport -3.6, Insulin prom up inconclusive
Cc1cc2c(C(F)(F)F)cc(=O)oc2c2c1NCCC2	none (no result: Insulin prom up)
O=c1[nH]sc2cc(F)ccc12	Dynein transport -4.9 | Dynein confirm active
O=[N+]([O-])c1ccc(NCc2ccccc2)c2nonc12	Dynein transport -6.8, Insulin prom up 13 (no result: Insulin prom inh) | Dynein confirm active
CCc1ccc(N2C(=O)NC(=O)/C(=C\C=C\c3ccco3)C2=O)cc1	Dynein transport -3.9 (no result: Autophagy mod, Insulin prom inh) | Dynein confirm active
O=C1NC(=O)N(c2ccccc2)C(=O)/C1=C\C=C\c1ccccc1	Dynein transport -6 (no result: Autophagy mod, Insulin prom inh) | Dynein confirm active
CCCCn1c(O)c(C(C)=NCc2ccc(F)cc2)c(=O)[nH]c1=O	none
CCCCCc1nc2c(c(=O)c3ccccc3n2C)c(=O)n1C1CCCCCC1	none (no result: Insulin prom inh)
CN(C)C(=S)SSC(=S)N(C)C	Autophagy mod active, Insulin prom inh 100, Insulin prom up inconclusive
O=c1cc(C(F)(F)F)c2cc3c4c(c2o1)CCCN4CCC3	Dynein transport -4.8 (no result: Insulin prom up) | Dynein confirm active
COc1ccc(OC)c(N2C(=O)NC(=O)/C(=C\c3ccc([N+](=O)[O-])s3)C2=O)c1	Dynein transport -5.6 | Dynein confirm active
COc1ccc(NC(=O)c2cc([N+](=O)[O-])ccc2N2CCNCC2)cc1	Autophagy mod active (no result: Insulin prom inh)
Cc1cc(C)cc(N2C(=O)NC(=O)/C(=C\C=C\c3ccco3)C2=O)c1	Dynein transport -4.5 | Dynein confirm active
COC(=O)C[C@]1(C(=O)OC)CN(C#N)N(c2ccc(Cl)cc2)C12c1ccccc1-c1ccccc12	Dynein transport -4.4, Insulin prom up inconclusive
Cc1ccc(N2C(=O)NC(=O)/C(=C/C=C/c3ccco3)C2=O)cc1	Dynein transport -4.5 (no result: Insulin prom inh) | Dynein confirm active
O=[N+]([O-])NC1=NCN(Cc2ccco2)CN1Cc1ccco1	none
C[C@H]1O[C@@H](O[C@H]2[C@@H](O)C[C@H](O[C@H]3[C@@H](O)C[C@H](O[C@H]4CC[C@@]5(C)[C@H](CC[C@@H]6[C@@H]5CC[C@]5(C)[C@@H](C7=CC(=O)OC7)CC[C@]65O)C4)O[C@@H]3C)O[C@@H]2C)C[C@H](O)[C@@H]1O	Insulin prom inh 100 (no result: Insulin prom up)
CN1C(=O)NC(=O)/C(=C/c2ccc([N+](=O)[O-])s2)C1=O	Dynein transport -5.5 (no result: Autophagy mod, Insulin prom inh) | Dynein confirm active
O=c1[nH]c(=S)n(C2CCCCC2)c(O)c1/C=N/N1CCOCC1	none (no result: Autophagy mod, Insulin prom inh)
CCCCn1c(O)c(C(CC)=NCc2ccc(F)cc2)c(=O)[nH]c1=O	Insulin prom inh 83
CCOC(=O)[C@@]12C(=O)C(=O)N[C@]1(c1ccccc1)C1OCCCC12 (some centres not stated)	none
Fc1c(F)c(F)c(N2CCNCC2)c(F)c1F	none (no result: Insulin prom inh)
CCCNC(=O)N1CCC2(CC1)OCCO2	none (no result: Insulin prom inh)
COc1ccc(N2C(=O)NC(=O)/C(=C\c3ccccc3[N+](=O)[O-])C2=O)cc1	none (no result: Insulin prom inh)
N=Cc1c(O)n(-c2cccc(Cl)c2)c(=O)[nH]c1=O	none
O=C(c1ccc(Cl)cc1)C1CCCN(Cc2ccc3ncccc3c2)C1 (configuration not stated)	none (no result: Insulin prom inh)
CCNc1cc(N2CCNCC2)ccc1[N+](=O)[O-]	none (no result: Insulin prom inh)
O=[N+]([O-])c1ccc(N2CCNCC2)cc1N1CCCCC1	none (no result: Insulin prom inh)
C/C=C(\C)C(=O)OC1C(C)=C2C(C1OC(=O)CCCCC)C(C)(OC(C)=O)CC(OC(=O)CCC)C1(O)C2OC(=O)C1(C)O (configuration not stated)	none (no result: Autophagy mod, Insulin prom inh, PERK inhibitor)
O=C1NC(=O)N(c2ccccc2)C(=O)/C1=C\c1ccc([N+](=O)[O-])s1	Dynein transport -6 (no result: Autophagy mod, Insulin prom inh) | Dynein confirm active
COc1cc(C2SCC(=O)Nc3c2c(C)nn3-c2ccccc2)cc(OC)c1OC (configuration not stated)	none (no result: Insulin prom inh)

Screening results: PubChem BioAssay, several laboratories
